Assay results: article PMC4207547 (Journal of Medicinal Chemistry, 2014)
pIC50: −log10 of the molar value. Entries after “also recorded” stand apart in the source; their conditions may differ.

How the values were obtained:
PAF-induced Ca2+ flux = PAF-induced Ca2+ flux in hPMNs; assay type: cell-based, human; conditions: for effect on PAF-induced Ca2+ flux, in words: hPMNs, concentrations up to 5 μM
CXCR2 [1] = molecular target: T1, CXCR2 (Homo sapiens, UniProt P25025); test: Competition [125I]-CXCL8 binding assay, HEK293-hCXCR2 membranes; conditions: up to 10 μM compound, 25 pM radioligand
T1 sequence (P25025 1-360): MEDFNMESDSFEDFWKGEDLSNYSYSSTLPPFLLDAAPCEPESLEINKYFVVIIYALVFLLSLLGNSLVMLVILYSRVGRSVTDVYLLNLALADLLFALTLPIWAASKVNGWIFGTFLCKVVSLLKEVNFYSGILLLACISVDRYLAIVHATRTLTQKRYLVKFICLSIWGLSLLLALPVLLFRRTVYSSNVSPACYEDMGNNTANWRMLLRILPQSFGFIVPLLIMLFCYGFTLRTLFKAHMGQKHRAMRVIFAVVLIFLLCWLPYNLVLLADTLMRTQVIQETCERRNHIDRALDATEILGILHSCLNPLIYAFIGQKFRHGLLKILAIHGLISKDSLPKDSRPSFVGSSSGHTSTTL

CXCR2 [2] = molecular target: T1, CXCR2; test: CXCR2 cell surface expression by flow cytometry in HEK293 cells; assay type: cell-based; conditions: 10 μM, 60 min exposure
How it was run: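 Stable HEK293-CXCR2 cells were pretreated with 1% DMSO vehicle or test compound for 60 min; untransfected HEK293 served as negative isotype control. Cells were stained with PE-conjugated anti-human CXCR2 mouse monoclonal (1:100) at 4 °C for 60 min, washed, and fixed in 2% formaldehyde/PBS. PE signal was quantified by flow cytometry; data representative of three independent experiments.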

male CD1 Swiss mice = test: Murine air-pouch model of inflammation; assay type: in vivo, mouse; conditions: 0.2 mg/kg iv, 3 h before 2% carrageenan; vs positive control cohort, p < 0.01
How it was run: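 Dorsal air pouch in 10–15-week-old male CD1 Swiss mice: 2 mL air sc, reinflated with 1.5 mL next day. Test compound (0.02 or 0.20 mg/kg) in PEG400:DMF:saline 20:20:80, or vehicle, was given iv by tail vein, n = 5 per cohort. After 3 h, 1 mL PBS or 2% carrageenan in PBS was injected into the pouch. Pouch fluid plus a 2 mL PBS wash was collected 4 h later; cells were counted by trypan blue on a hemocytometer. Student's t-test vs carrageenan/vehicle cohort.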

[3] = tested on: CXCR2-mediated phosphorylation of ERK1/2; test: CXCL8-induced ERK1/2 phosphorylation in HEK293 cells expressing CXCR2; assay type: cell-based, human; conditions: 10 μM compound, CXCL8 100 ng/mL, 0–30 min
How it was run: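 G418-selected HEK293 pool stably expressing human CXCR2, 5 × 10^6 cells per 60 mm plate. […] Lysis was at 0, 5, 15 and 30 min in SDS/deoxycholate/Triton buffer with PMSF, aprotinin and leupeptin. Phospho-ERK1/2 and total ERK1/2 were detected by Western blot.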

C5a-induced Ca2+ flux = C5a-induced Ca2+ flux in hPMNs; assay type: cell-based, human; conditions: for effect on C5a-induced Ca2+ flux, in words: hPMNs, concentrations up to 5 μM
How it was run: (§1)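 Human PMNs were isolated from healthy donor blood by dextran sedimentation, Histopaque 1077 gradient and hypotonic red cell lysis (>95% pure, >98% viable). Cells were dye-loaded (FLIPR Calcium 3) in Ca/Mg-free HBSS with 10 mM HEPES plus test compound or 1% DMSO for 30 min at 37 °C. They were then resuspended in HBSS+ with compound re-added, at 10^5 cells/well. Agonist final: C5a 50 nM, fMLF 10 nM. Fluorescence (ex 485/em 525 nm) was read every 5 s for 240–500 s at room temperature, max–min as % of DMSO control.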

fMLF-induced Ca2+ flux = fMLF-induced Ca2+ flux in hPMNs; assay type: cell-based, human; conditions: for effect on fMLF-induced Ca2+ flux, in words: hPMNs, concentrations up to 5 μM
How it was run: as §1

CXCR1 and CXCR2 = test: CXCL8-stimulated Ca2+ flux in hPMNs; assay type: cell-based, human; conditions: 1 μM compound
How it was run: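 Human PMNs isolated from blood by dextran sedimentation, Histopaque 1077 gradient and hypotonic red-cell lysis (>95% pure, >98% viable). Cells loaded with FLIPR Calcium 3 dye in Ca2+/Mg2+-free HBSS with 10 mM HEPES plus test compound or DMSO (1% final), 37 °C, 30 min. They were then pelleted and resuspended in HBSS with Ca2+/Mg2+, and compound was re-added at the same concentration. Fluorescence was read at 10^5 cells/well: 15 s basal, then agonist injected.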

O=C(Nc1ccc(F)cc1)c1ccc(SCc2ccccc2B(O)O)nc1 [Compound 7, 2-((5-(4-Fluorophenylcarbamoyl)pyridin-2-ylthio)methyl)phenylboronic acid]
pIC50 (PAF-induced Ca2+ flux; Homo sapiens, read-out: IC50, PAF-induced Ca2+ flux): < 5.30
effect on PAF-induced Ca2+ flux, in words (PAF-induced Ca2+ flux): failed to inhibit; also recorded: no inhibition
effect on PAF-induced Ca2+ flux, in words (PAF-induced Ca2+ flux; listed as SX-517): no effect
competition of [125I]-CXCL8 binding to CXCR2 membranes, in words (CXCR2 [1]): failed to compete
competition of [125I]-CXCL8 binding to CXCR2 membranes, in words (CXCR2 [1]; listed as SX-517): unable to compete
effect on cell surface expression of CXCR2, in words (CXCR2 [2]): did not significantly alter
total cell count in inflammatory pouch infiltrate, in words (male CD1 Swiss mice): significant reduction; also recorded: significantly reduced
effect on CXCL8-induced ERK1/2 phosphorylation, in words [3]: completely blocked; also recorded: directly antagonized
effect on CXCL8-induced ERK1/2 phosphorylation, in words ([3]; listed as SX-517): antagonized
pIC50 (C5a-induced Ca2+ flux; Homo sapiens, read-out: IC50, C5a-induced Ca2+ flux): < 5.30
effect on C5a-induced Ca2+ flux, in words (C5a-induced Ca2+ flux): failed to inhibit; also recorded: no inhibition
effect on C5a-induced Ca2+ flux, in words (C5a-induced Ca2+ flux; listed as SX-517): no effect
pIC50 (fMLF-induced Ca2+ flux; Homo sapiens, read-out: IC50, fMLF-induced Ca2+ flux): < 5.30
effect on fMLF-induced Ca2+ flux, in words (fMLF-induced Ca2+ flux): failed to inhibit; also recorded: no inhibition
effect on fMLF-induced Ca2+ flux, in words (fMLF-induced Ca2+ flux; listed as SX-517): no effect
effect on CXCL8-stimulated Ca2+ flux, in words (CXCR1 and CXCR2): completely eliminate
